Tests used:
[1] = test system: Rattus norvegicus; experiment: Mean urinary output in rats when compound administered at 10 mg/kg po and vehicle dosed at 33.59 umol/kg; type: ADME, organism-based, Urine; set-up: dose 10 mg/kg, route oral; details: in vivo
Outline: (§1)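 Water-loaded male Sprague-Dawley rats (HC/CFY, 175-200 g) fasted and without water for 18 h. Oral gavage of 2.5-160 mg/kg in 1% CMC with 0.1% Tween 80, then distilled water 2.5 mL/100 g po. Urine collected 6 h in metabolic cages, mean output in mL/6 h/kg bw. Unpaired Student t-test against vehicle; dose-response by linear regression.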

[2] = test system: Rattus norvegicus; experiment: Mean Chlorine excretion in rats when compound administered at 10 mg/kg po and vehicle dosed at 33.59 umol/kg; type: ADME, organism-based; set-up: dose 10 mg/kg, route oral; details: in vivo
Outline: (§2)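 Male Sprague-Dawley rats (HC/CFY, 175-200 g), no food or water for 18 h before and during the test. Single gavage dose (2.5-160 mg/kg; vehicle 1% carboxymethyl cellulose/0.1% Tween 80, 0.5 mL/100 g bw), then distilled water 2.5 mL/100 g bw po. Individual metabolic cages, 6 h urine. K+ by flame photometry, Cl- colorimetric, as mequiv/6 h/kg bw; unpaired Student t-test vs control.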

[3] = test system: Rattus norvegicus; experiment: Volume of urine 4 hr after the compound was administered 10 mg/kg po in rat; type: ADME, organism-based; set-up: dose 10 mg/kg, route oral; details: in vivo
Outline: (§3)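 Onset/duration protocol: male Sprague-Dawley rats (HC/CFY, 175-200 g), food and water withdrawn for 18 h before and during the test. Single gavage dose in 1% carboxymethyl cellulose/0.1% Tween 80 (0.5 mL/100 g bw), then distilled water load (2.5 mL/100 g bw po). Two rats per metabolic cage, six pairs per group. Urine collected at 0-1, 1-2, 2-3, 3-4 and 4-6 h; Na+ by flame photometry. Vehicle controls; nonpaired Student t-test.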

[4] = test system: Rattus norvegicus; experiment: Urinary sodium 4 hr after the compound was administered 10 mg/kg po in rat; type: ADME, organism-based, Urine; set-up: dose 10 mg/kg, route oral; details: in vivo
Outline: (§4)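 Onset and duration study in fasted, water-loaded male Sprague-Dawley rats housed two per metabolic cage, six pairs per group. Single oral dose given, then water 2.5 mL/100 g po. Urine volume and sodium (flame photometry) measured over 0-1, 1-2, 2-3, 3-4 and 4-6 h intervals. Mean values compared with vehicle by Student t-test.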

[5] = test system: Rattus norvegicus; experiment: Mean urinary output in rats when compound administered at 0 mg/kg po and vehicle dosed at 0 umol/kg; type: ADME, organism-based, Urine; set-up: dose 0 mg/kg, route oral; details: in vivo; outline: as §1
[6] = test system: Rattus norvegicus; experiment: Volume of urine 3h after the compound was administered 10 mg/kg po in rat; type: ADME, organism-based; set-up: dose 10 mg/kg, route oral; details: in vivo; outline: as §3
[7] = test system: Rattus norvegicus; experiment: Mean urinary output in rats when compound administered at 80 mg/kg po and vehicle dosed at 268.71 umol/kg; type: ADME, organism-based, Urine; set-up: dose 80 mg/kg, route oral; details: in vivo; outline: as §1
[8] = test system: Rattus norvegicus; experiment: Mean potassium excretion in rats when compound administered at 5 mg/kg po and vehicle dosed at 16.79 umol/kg; type: ADME, organism-based; set-up: dose 5 mg/kg, route oral; details: in vivo
Outline: (§5)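 Male Sprague-Dawley rats (HC/CFY, 175-200 g) fasted and water-deprived 18 h before and during the test. Dosed by gavage at 2.5-160 mg/kg in 1% carboxymethyl cellulose/0.1% Tween 80, 0.5 mL/100 g bw. Immediately hydrated with water (2.5 mL/100 g bw, po). Urine collected 6 h in metabolic cages; Na+ and K+ by flame photometry; mean mequiv/6 h/kg bw; nonpaired Student t-test.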

[9] = test system: Rattus norvegicus; experiment: Urinary sodium 6 hr after the compound was administered 10 mg/kg po in rat; type: ADME, organism-based, Urine; set-up: dose 10 mg/kg, route oral; details: in vivo; outline: as §4
[10] = test system: Rattus norvegicus; experiment: Mean Chlorine excretion in rats when compound administered at 5 mg/kg po and vehicle dosed at 16.79 umol/kg; type: ADME, organism-based; set-up: dose 5 mg/kg, route oral; details: in vivo; outline: as §2
[11] = test system: Rattus norvegicus; experiment: Mean sodium excretion in rats when compound administered at 5 mg/kg po and vehicle dosed at 16.79 umol/kg; type: ADME, organism-based; set-up: dose 5 mg/kg, route oral; details: in vivo; outline: as §5
[12] = test system: Rattus norvegicus; experiment: Mean sodium excretion in rats when compound administered at 0 mg/kg po and vehicle dosed at 0 umol/kg; type: ADME, organism-based; set-up: dose 0 mg/kg, route oral; details: in vivo; outline: as §5
[13] = test system: Rattus norvegicus; experiment: Mean Chlorine excretion in rats when compound administered at 2.5 mg/kg po and vehicle dosed at 8.4 umol/kg; type: ADME, organism-based; set-up: dose 2.5 mg/kg, route oral; details: in vivo; outline: as §2
[14] = test system: Rattus norvegicus; experiment: Mean sodium excretion in rats when compound administered at 40 mg/kg po and vehicle dosed at 134.35 umol/kg; type: ADME, organism-based; set-up: dose 40 mg/kg, route oral; details: in vivo; outline: as §5
[15] = Acute toxicity in mice when given po; type: organism-based; details: mouse, in vivo, read-out: DL50 (the source's name)
Outline: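 Male Swiss mice (SPF, HC/CFLP strain, 20–25 g), oral dosing; mortality followed over 15 days; LD50 derived by the Litchfield and Wilcoxon method.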

[16] = test system: Rattus norvegicus; experiment: Volume of urine 2 hr after the compound was administered 10 mg/kg po in rat; type: ADME, organism-based; set-up: dose 10 mg/kg, route oral; details: in vivo; outline: as §3
[17] = test system: Rattus norvegicus; experiment: Mean sodium excretion in rats when compound administered at 2.5 mg/kg po and vehicle dosed at 8.4 umol/kg; type: ADME, organism-based; set-up: dose 2.5 mg/kg, route oral; details: in vivo; outline: as §5
[18] = test system: Rattus norvegicus; experiment: Mean Chlorine excretion in rats when compound administered at 40 mg/kg po and vehicle dosed at 134.35 umol/kg; type: ADME, organism-based; set-up: dose 40 mg/kg, route oral; details: in vivo; outline: as §2
[19] = test system: Rattus norvegicus; experiment: Mean urinary output in rats when compound administered at 5 mg/kg po and vehicle dosed at 16.79 umol/kg; type: ADME, organism-based, Urine; set-up: dose 5 mg/kg, route oral; details: in vivo; outline: as §1
[20] = test system: Rattus norvegicus; experiment: Dose required to produce an excretion of 2 mequiv of Na+/kg bw/6h vs control groups; type: functional
Outline: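 Male Sprague-Dawley rats (HC/CFY, 175-200 g), fasted and water-deprived 18 h before and during the test. Compound dosed by gavage in 1% carboxymethyl cellulose/0.1% Tween 80, then water load 2.5 mL/100 g bw po. Urine collected 6 h in metabolic cages; Na+ by flame photometry. Effective doses vs vehicle controls derived by linear regression of dose-response data.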

[21] = test system: Rattus norvegicus; experiment: Mean sodium excretion in rats when compound administered at 80 mg/kg po and vehicle dosed at 268.71 umol/kg; type: ADME, organism-based; set-up: dose 80 mg/kg, route oral; details: in vivo; outline: as §5

## NS(=O)(=O)c1cc2c(cc1Cl)NCNS2(=O)=O [HYDROCHLOROTHIAZIDE]
[1]
  V: 39.01 ml 6hr-1 (kg of body weight)-1
[2]
  Cl-: 4.44 m equiv 6hr-1 kg-1 (body weight)-1
[3]
  Urine volume: 2.92 mL
[4]
  Urinary Na+: 0.16 m equiv
[5]
  V: 24.3 ml 6hr-1 (kg of body weight)-1
[6]
  Urine volume: 3.37 mL
[7]
  V: 47.06 ml 6hr-1 (kg of body weight)-1
[8]
  K: 1.23 m equiv 6hr-1 kg-1 (body weight)-1
[9]
  Urinary Na+: 0.24 m equiv
[10]
  Cl-: 4.88 m equiv 6hr-1 kg-1 (body weight)-1
[11]
  Na: 3.03 m equiv 6hr-1 kg-1 (body weight)-1
[12]
  Na: 0.32 m equiv 6hr-1 kg-1 (body weight)-1
[13]
  Cl-: 4.42 m equiv 6hr-1 kg-1 (body weight)-1
[14]
  Na: 2.78 m equiv 6hr-1 kg-1 (body weight)-1
[15]
  LD50: > 6000 mg/kg
[16]
  Urine volume: 4.97 mL
[17]
  Na: 2.14 m equiv 6hr-1 kg-1 (body weight)-1
[18]
  Cl-: 3.94 m equiv 6hr-1 kg-1 (body weight)-1
[19]
  V: 38.07 ml 6hr-1 (kg of body weight)-1
[20]
  ED2: 1.57 mg/kg
[21]
  Na: 3.19 m equiv 6hr-1 kg-1 (body weight)-1

— ChEMBL document CHEMBL1125330, “N-substituted pyrazino[2,3-c][1,2,6]thiadiazine 2,2-dioxides. A new class of diuretics” (J Med Chem, 1992)
